Laboratory results: the RNAGym collection of RNA variant scans (doi:10.1126/science.aae0568)
Variants at the floor of the assay were thinned out.

B1: tRNA (parent)
chain: GUUCCGUUGGCGUAAUGGUAACGCGUCUCCCUCCUAAGGAGAAGACUGCGGGUUCGAGUCCCGUACGGAACG

Variants of: B1
Test: yeast fitness relative to wild type (ratio to wild type); higher = fitter; tRNA-Arg(CCU), competitive growth, 37 C, YPD
Procedure, shortened: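 The tRNA-Arg(CCU) gene variants were made by chemical synthesis with a 3% per-site mutation rate at 69 sites and inserted at the native genomic locus of Saccharomyces cerevisiae. After pooling, the strains were competed in YPD at 37°C for 24 hours in six parallel replicates. Gene amplicons from the start population and each end population were read by 100-nucleotide paired-end sequencing, and Darwinian fitness relative to wild type was taken from genotype frequency changes. Genotypes needed ≥ 100 starting reads, and estimates < 0.5 were set to 0.5.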

Row | Variant | yeast fitness
1 | GGUCCGUUGGCGUAAUGGUAACGUGUCUCCCUCCUAAGGAGAAGACUGCGGGUUCGAGUCCCGUACGGAACG | 0.786
2 | GUUCCGUUGGCGUAAUGGUAACGCGUCUCCCUCCUAAGGAGAAGACGGCGGGUUCGGGUCCCGUACGGAACG | 0.7
3 | GUUCCGUUGGCGUAAUGGUAGUGCGUCUCCCUCCUAAGGAGACGACUGCGGGUUCGAGUCCCGUACGGAACG | 0.57
4 | GUUCAGUUGGCGUAAUCGUAACGCGUCCCCCUCCUAAGGAGAAGACUGCGGGUUCGAGUCCCGUACGGAACG | ≤ 0.5
5 | GUUCGGUUGGCGUAAUGGUAACGCGUCUCCCUCCUAAGGAGGAGACUGCGGGUUCGAGUCCCGUACGGCACG | 0.568
6 | GUUCCGUUGGCGUAAUGGUAACGCGUCUUCCUCCUAAGGAGCAGCCUGCAGGUUCGAGUCCCGUACGGAACG | ≤ 0.5
7 | GUUCCGUUGGCGUAAUGGUUACGCGUCUCCCUCCUAAGGAGAAGACUACGGGUUCGAGUCCGGUACGGAACG | 0.602
8 | GUUCCGUUCGCGUAAUGGAAGCGCGUCUCCCUCCUAAGGAGACGACUGCGGGUUCGAGUCCCGUGCAGAACG | ≤ 0.5
9 | GUUCCGUUGGCGUAAUGGUAACGCGUCUCCCUCCUAAGGAGCAAACUGCGGGAUCGAGUCCCGUACGGAACG | ≤ 0.5
10 | GUUCCGUUGGCGUAAUGGUAACGUGUCUCCCUCGUAAGGAGAAGUCUGCGGGUUCGAGUCCCGUACGCAACG | ≤ 0.5
11 | GUUCCGUUGGCGUAAUGGUAACGCGACUCCCUCCUAACGAGAAGACGGCGGGUUCGAGUCCCGUACGGAACG | ≤ 0.5
12 | GUUCCGUUGGCGUAAUGGUAACGCGUCUCUCUCCUAAGGAGAAAACUGCGGGUUCGAGUCCCGUUCGGAACG | ≤ 0.5
13 | GUUCCGUUGGCGUAAUGGUAAGGCGUCUGCCUCCUAAGGAGAAGACUGCGCGUUCGAGUCCCGUACGGAACG | ≤ 0.5
14 | GUUCCGUUGGCGUGAUGGUAACGCGUCUCACUCCUAAGGAGAAGACUGCAAGUUCGAGUCCCGUACGGGACG | ≤ 0.5
15 | GUUGCGUUCGCGUAAUGGUAACGCGUCUCCCUCCUAAGGAGUAGACUGCGGGUUGGAGUCCCGUACGGAACG | ≤ 0.5
16 | GUUCCGUUGGCGUAAUGGUAACGCGUGUCCCUGCUAAGAAGAAGAUUGCGGGUUCGAGUGCCGUACGGAACG | ≤ 0.5
17 | GUUCCGUUGACGUAUUGGUACCGCCUCUCCCUCCUAAGGAGAAGACUGCGGGUUCGAGUCCCGUACGGAACG | 0.533
18 | GUUCCGUUGGCGUAAUGGUAACGCGUCUCCCUCCUAAGGAGAAGACUGAGGGUUCCAGUCCCGUACAGAACG | ≤ 0.5
19 | GUUCCGUUGGCGUCAUGAUAACGCGUCUCCGUUCUACGGAGAAGACUGCGGGUUCGAGUCCCGUUCGGAACG | ≤ 0.5

Row | Variant | yeast fitness
20 | GUUCCGUUGGCGUAAUGGUGACGCGUCUCCCUCCUAAGGAGAAGACUGCGGGUUCGAGACCCGUACGGAACG | 0.79
21 | GUUCCGUUGGCGUAUUGGUAACGCGUCUCCUUCCACAGGAGAAGACUGCGGGAUCGAGUCCCGUACGGAACG | 0.625
22 | GUUCCGUUAGCGUAUUGGUGACGCGUCUCCCUCCUAAGGAGAAGACUGCGGGUUCGAGUCCCGUACGGAACG | 0.503
23 | GUUCCGUUGGGGUAAUGGUAACGCGUCUCGCUCCUAAGGAGAAGACUGCGGGUUCGAGUCCCGUACGGAACG | ≤ 0.5
24 | GUUCCGUUGGUGUAAUGGUAACGCGUCUCCCACCUAAGGAGAAGACUGCGGGUUCGAGUCCCGUACGGAACG | 0.772
25 | GUUCCGUUGGCGUAAUGGUAACGCGUAUCCCUCCUGAGGAGAAGAAUGCACGUUCGAGUCCCGUACGGAACG | ≤ 0.5
26 | GUGCCGUUGGCGUAAUGGUAACGCGUCUCCCUCCUAAGGAGAAGGCUGGGGGUUCGAGUCCCGUACGGAACG | 0.633
27 | GUUCCGAUGGCGUAAUGGUAACGCGUCUCCCUCCUAAGGAGAAGAGUGCGGGUUCGAGUCCCGUUCGGAACG | 0.686
28 | GUUCCGUUGGCGUACUGGUAACGCGUCUCCGAUGUAAGGAGAAGACUGCGGGUUCGAGUCCCGUACGGAACG | ≤ 0.5
29 | GUUCCGUUGGCGUAAUGGUAAUGCGUCUCCCUCCUAAGGAGAAGACUGCGGGUUCGAGUCCCAUACGGACCG | 0.508
30 | GGUCCGUUGGCGUAAUGGUAACGCGUUUCCCUCCUAAGGAGAAGACUGCGGGUUCGAGUCCCGUACGUAACG | 0.589
31 | GUUCGGUUGGCGUAAUGGUAACGCGUCUCCCUCCUAAGGAGAAGACUGCGGAUUCGAGUCCCGUACGGAACG | 0.806
32 | GUUCCGUUGGCGUAAUGGUAACGCGUCUCCCUCAUAAGGAGAACACUGCGGGUUCGUGUCCUGUACGGAACG | ≤ 0.5
33 | GUUCCGUUGGCCUAAUGGUAACGCGUCUCCCUCCUAAGGAGAAGACUGCGGGUUCGAGUCCGGUCCGGAACG | ≤ 0.5
34 | GUUCCGUUGGCGUAAUGGUAACGCGUCUCACUCCUAAGGAGAAGACCGCGGGUUCGAGUCACGUCCGGAACG | ≤ 0.5
35 | GUUCCGUUGGCGUAAUGGCAACGUGUCUCCCUCCUAAGGCGAAGACUGCGGGUUCGAGUCCCGUACGGAACG | 0.663
36 | GUUCCGUUGGUGUAAUGGUAACGCGUCUCCCUCUUAAGGAGAAGACUGCGGGUUCGAGUCCCGUACGGAACG | 0.714
37 | GUUCCGUUGGCGUAAUGGUAACGCGUCUCCCUCCUGAGGAGAAGACUGCGGGUUCGAGUCCCGUACUGAACG | 0.901
